Structures are written as SMILES.

The source of these data is ChEMBL document CHEMBL1135932, “5'-Deoxy congeners of 9-(3-amido-3-deoxy-beta-D-xylofuranosyl)-N(6)-cyclopentyladenine: new adenosine A(1) receptor antagonists and inverse agonists” (J Med Chem, 2002).

The target in experiment [1] is T1, Adenosine receptor A1 (Homo sapiens) (UniProt P30542).
T1 sequence (whole entry): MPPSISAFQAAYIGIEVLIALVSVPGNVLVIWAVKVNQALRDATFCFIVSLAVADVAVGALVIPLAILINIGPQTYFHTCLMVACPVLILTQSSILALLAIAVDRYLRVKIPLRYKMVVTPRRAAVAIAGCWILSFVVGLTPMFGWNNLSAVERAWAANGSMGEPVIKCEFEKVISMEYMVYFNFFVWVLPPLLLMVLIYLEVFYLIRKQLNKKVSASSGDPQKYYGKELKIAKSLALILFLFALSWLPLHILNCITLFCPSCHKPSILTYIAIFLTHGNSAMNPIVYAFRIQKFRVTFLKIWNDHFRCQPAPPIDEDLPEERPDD
Nature of the experiment: Forskolin-induced cAMP production at human Adenosine A1 receptor. It counts as functional. In short, it runs like this:
(§1)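 Human A1-expressing CHO cells seeded at 2 × 10⁵ cells/well. Next day, 30 min at 37 °C in Hepes-buffered medium pH 7.4 with adenosine deaminase (5 U/mL), cilostamide (50 μM) and rolipram (50 μM). […] Expressed as % of forskolin.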
(In general: Changes in cAMP serve as a functional read-out for many G protein-coupled receptors.)

The target of experiment [2] is T2, Adenosine receptor A1 (Rattus norvegicus, UniProt P25099).
T2 sequence (P25099 whole entry): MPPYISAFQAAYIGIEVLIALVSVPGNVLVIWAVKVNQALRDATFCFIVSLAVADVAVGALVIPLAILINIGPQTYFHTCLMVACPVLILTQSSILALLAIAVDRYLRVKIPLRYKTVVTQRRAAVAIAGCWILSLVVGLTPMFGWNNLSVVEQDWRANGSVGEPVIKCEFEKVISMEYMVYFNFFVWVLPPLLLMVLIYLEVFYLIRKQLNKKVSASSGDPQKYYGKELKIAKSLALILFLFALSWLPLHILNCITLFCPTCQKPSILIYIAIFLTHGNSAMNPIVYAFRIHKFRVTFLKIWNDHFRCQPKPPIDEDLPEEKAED
In words: Binding affinity at rat Adenosine A1 receptor in the absence of GTP. The method in brief: (§2)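 GTP shift taken from these two Ki values. Done only for compounds giving >50% radioligand displacement at 10⁻⁶ M. At least three independent experiments in duplicate.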

Experiment [3] addresses T2, Adenosine receptor A1. In words: Binding affinity at rat Adenosine A1 receptor in the presence of GTP. The method in brief: as §2
The target in experiment [4] is T3, Adenosine receptor A1 (Homo sapiens, UniProt P30542).
T3 sequence (P30542 whole entry): T1 sequence (whole entry)
In words: Binding affinity at human Adenosine A1 receptor expressed in CHO cells. The experiment is classed as cell-based. In short, it runs like this:
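Membranes from CHO cells stably expressing human A1 receptor (~3 pmol/mg protein), 6 μg, incubated 1 h at 25 °C in 50 mM Tris HCl pH 7.4 with ~1.6 nM [³H]DPCPX and increasing test concentrations. Stopped by dilution in ice-cold buffer, then filtration. At least three independent experiments in duplicate.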

For experiment [5], the target named is T1, Adenosine receptor A1 (Homo sapiens). Nature of the experiment: Forskolin-induced cAMP production at human A1 adenosine receptor. It counts as functional. In short, it runs like this:
as §1

The target in experiment [6] is T4, Adenosine receptor A1 (Rattus norvegicus) (UniProt P25099).
T4 sequence (whole entry): T2 sequence (P25099 whole entry)
In words: Percent displacement of radioligand at 10e-6 M from rat Adenosine A1 receptor. The method in brief: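 Radioligand displacement by ligand at 10⁻⁶ M, using rat cortical membranes labelled with [³H]DPCPX.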

Experiment [7] deals with Adenosine receptor A2a (Rattus norvegicus, UniProt P30543). In words: Binding affinity at rat Adenosine A2A receptor. In short, it runs like this:
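Rat striatal membranes with [³H]ZM241385 as radioligand. At least three independent experiments in duplicate.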

The target of experiment [8] is T1, Adenosine receptor A1 (Homo sapiens). In words: Forskolin-induced cAMP production at human Adenosine A1 receptor receptor. It counts as functional. The method in brief:
as §1

Adenosine receptor A2a, sequence (P30543 whole entry): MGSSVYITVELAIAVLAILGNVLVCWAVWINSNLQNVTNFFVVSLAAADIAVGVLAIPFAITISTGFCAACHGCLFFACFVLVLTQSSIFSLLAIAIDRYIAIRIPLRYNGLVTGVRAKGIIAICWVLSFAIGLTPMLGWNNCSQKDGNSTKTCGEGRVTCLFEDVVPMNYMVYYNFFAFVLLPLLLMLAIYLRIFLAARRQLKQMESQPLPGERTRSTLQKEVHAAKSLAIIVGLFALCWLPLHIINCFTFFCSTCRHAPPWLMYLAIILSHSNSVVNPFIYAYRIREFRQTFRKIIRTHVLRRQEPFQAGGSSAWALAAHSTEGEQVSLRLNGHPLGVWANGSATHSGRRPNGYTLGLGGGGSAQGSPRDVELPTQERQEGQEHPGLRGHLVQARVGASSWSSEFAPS

With `O=C(CCCc1cccs1)N[C@@H]1[C@@H](O)[C@H](n2cnc3c(NC4CCCC4)ncnc32)O[C@@H]1CO`, the Production in experiment [1] is 152%. Moreover, the Ki (as a rule, a measure of affinity in units of concentration, obtained from inhibition or displacement) turned out to be 67 nM in experiment [2], 46 nM in experiment [3] and 630 nM in experiment [4].

With `Cc1ccc(C(=O)N[C@@H]2[C@@H](O)[C@H](n3cnc4c(NC5CCCC5)ncnc43)O[C@@H]2C)cc1C`, the Ki in experiment [2] is 236 nM.

Turning to `O=C(N[C@@H]1[C@@H](O)[C@H](n2cnc3c(NC4CCCC4)ncnc32)O[C@@H]1CO)c1ccc2c(c1)OCO2`, the Production in experiment [1] was found to be 126%. In addition, the Ki in experiment [2] worked out at 102 nM; in experiment [4], 443 nM.

As to `C[C@H]1O[C@@H](n2cnc3c(NC4CCCC4)ncnc32)[C@H](O)[C@H]1NC(=O)C1(c2ccccc2)CCCC1`, the inhibitory constant (Ki) in experiment [2] is 138 nM; in experiment [3], 114 nM.

Take `C[C@H]1O[C@@H](n2cnc3c(NC4CCCC4)ncnc32)[C@H](O)[C@H]1NC(=O)CCCc1cccs1`: the Production in experiment [1] turned out to be 148%. Moreover, the Ki in experiment [2] came to 55 nM; in experiment [3], 38 nM; in experiment [4] it was 419 nM.

In the case of `CCc1ccc(C(=O)N[C@@H]2[C@@H](O)[C@H](n3cnc4c(NC5CCCC5)ncnc43)O[C@@H]2C)cc1`, the Ki in experiment [2] was found to be 240 nM.

Regarding `C[C@H]1O[C@@H](n2cnc3c(NC4CCCC4)ncnc32)[C@H](O)[C@H]1NC(=O)C1(c2ccccc2)CCCCC1`, the Ki in experiment [2] amounted to 286 nM; in experiment [3], 210 nM.

In the case of `Cc1ccc(C(=O)N[C@@H]2[C@@H](O)[C@H](n3cnc4c(NC5CCCC5)ncnc43)O[C@@H]2CO)cc1F`, the Production in experiment [1] amounted to 135%. The Ki is 112 nM in experiment [2] and 773 nM in experiment [4].

`CCCn1c(=O)c2[nH]c(C3CCCC3)nc2n(CCC)c1=O` had a Production in experiment [1] of 157%.

On to `Cc1ccc(C(=O)N[C@@H]2[C@@H](O)[C@H](n3cnc4c(NC5CCCC5)ncnc43)O[C@@H]2CO)cc1C`, for which the Ki in experiment [2] stood at 24 nM; in experiment [3], 17 nM; in experiment [4], 137 nM. The Production in experiment [5] came to 126%.

With `Cc1ccc(C(=O)N[C@@H]2[C@@H](O)[C@H](n3cnc4c(NC5CCCC5)ncnc43)O[C@@H]2C)cc1F`, the Dispacement in experiment [6] was determined as 47%.

On to `CC(C)c1ccc(C(=O)N[C@@H]2[C@@H](O)[C@H](n3cnc4c(NC5CCCC5)ncnc43)O[C@@H]2CO)cc1`, for which the Ki stood at 171 nM in experiment [2] and 437 nM in experiment [7].

`C[C@H]1O[C@@H](n2cnc3c(NC4CCCC4)ncnc32)[C@H](O)[C@H]1NC(=O)C1CCCC[C@H]1C(=O)c1cccs1` (some centres not stated) had a Production in experiment [1] of 182%. Besides, the values for the Ki in experiment [2], in experiment [3] and in experiment [4] were 98 nM, 70 nM and 971 nM, respectively.

As for `C[C@H]1O[C@@H](n2cnc3c(NC4CCCC4)ncnc32)[C@H](O)[C@H]1NC(=O)CCCOc1ccccc1`, affinity in experiment [2] was put at a Ki of 473 nM.

As to `O=C(N[C@@H]1[C@@H](O)[C@H](n2cnc3c(NC4CCCC4)ncnc32)O[C@@H]1CO)c1ccc(F)c(Cl)c1`, in experiment [1], the Production was 125%. Further, the inhibitory constant (Ki) was 78 nM in experiment [2], 54 nM in experiment [3] and 579 nM in experiment [4].

`C[C@H]1O[C@@H](n2cnc3c(NC4CCCC4)ncnc32)[C@H](O)[C@H]1O`: the figures for the inhibition constant Ki in experiment [2] and in experiment [3] were 70 nM and 450 nM, respectively.

As to `CC(C)c1ccc(C(=O)N[C@@H]2[C@@H](O)[C@H](n3cnc4c(NC5CCCC5)ncnc43)O[C@@H]2C)cc1`, the inhibition constant (Ki) in experiment [2] came to 270 nM.

Regarding `OC[C@H]1O[C@@H](n2cnc3c(NC4CCCC4)ncnc32)C[C@H]1O`, the results for the Ki in experiment [2] and in experiment [3] were 110 nM and 470 nM, respectively.

Molecule `Cn1cnc2c(NC3CCCC3)ncnc21` yielded a Production in experiment [8] of 139%. Further, the inhibition constant Ki in experiment [2] is 279 nM; in experiment [3], 259 nM; in experiment [4], 1190 nM.

Molecule `C[C@H]1O[C@@H](n2cnc3c(NC4CCCC4)ncnc32)[C@H](O)[C@H]1NC(=O)c1ccc(F)c(Cl)c1` showed a Displacement in experiment [6] of 44%.
